pKi: −log10 of the molar value.

The results in this text go back to ChEMBL document CHEMBL4177582, “Modifications of flexible nonyl chain and nucleobase head group of (+)-erythro-9-(2's-hydroxy-3's-nonyl)adenine [(+)-EHNA] as adenosine deaminase inhibitors” (Bioorg Med Chem, 2017).

The target in one data set is T1, Adenosine deaminase (Bos taurus, UniProt P56658).
T1 sequence (P56658 whole entry): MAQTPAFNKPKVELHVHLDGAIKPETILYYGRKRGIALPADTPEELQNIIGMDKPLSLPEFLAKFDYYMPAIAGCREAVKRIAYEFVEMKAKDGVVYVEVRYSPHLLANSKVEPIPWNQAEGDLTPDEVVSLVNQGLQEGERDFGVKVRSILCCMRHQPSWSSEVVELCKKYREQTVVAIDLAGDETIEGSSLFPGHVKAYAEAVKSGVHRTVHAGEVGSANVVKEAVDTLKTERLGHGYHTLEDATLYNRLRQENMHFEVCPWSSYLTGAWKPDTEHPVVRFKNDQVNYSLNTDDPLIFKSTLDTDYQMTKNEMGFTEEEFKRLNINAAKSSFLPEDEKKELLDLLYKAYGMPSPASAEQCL
As to the kind of experiment: Inhibition of bovine adenosine deaminase pre-incubated for 5 mins before adenosine addition. Particulars: read-out: Ki.

A short description of data set [1]: Drug metabolism in mouse liver microsomes assessed as metabolic turnover rate per 0.125 mg/ml protein pre-incubated at 37 degC for 5 mins before NADPH addition and measured after 30 mins by LC/MS/MS method. In kind it is ADME, microsome. The settings on record: 0.5 h.
Data set [2] can be described thus: Half life in mouse liver microsomes pre-incubated at 37 degC for 5 mins before NADPH addition and measured after 30 mins by LC/MS/MS method. In kind it is ADME, microsome. On the technique in general: Liver microsomes are a subcellular fraction often used to study metabolism.
Data set [3] in a line: Drug metabolism in rat liver microsomes assessed as metabolic turnover rate per 0.125 mg/ml protein pre-incubated at 37 degC for 5 mins before NADPH addition and measured after 30 mins by LC/MS/MS method. The settings on record: 0.5 h. The class given is ADME, microsome.
Data set [4] in a line: Drug metabolism in human liver microsomes assessed as metabolic turnover rate per 0.125 mg/ml protein pre-incubated at 37 degC for 5 mins before NADPH addition and measured after 30 mins by LC/MS/MS method. In kind it is ADME, microsome. Particulars: 0.5 h.
Data set [5] in a line: Half life in rat liver microsomes pre-incubated at 37 degC for 5 mins before NADPH addition and measured after 30 mins by LC/MS/MS method. The class given is ADME, microsome.
Data set [6] in a line: Half life in human liver microsomes pre-incubated at 37 degC for 5 mins before NADPH addition and measured after 30 mins by LC/MS/MS method. In kind it is ADME, microsome.
The nature of data set [7]: Drug metabolism in mouse liver microsomes assessed as drug recovery pre-incubated at 37 degC for 5 mins before NADPH addition and measured after 30 mins by LC/MS/MS method. The class given is ADME, microsome. The settings on record: read-out: Drug recovery.
Data set [8] is described as follows: Drug metabolism in rat liver microsomes assessed as drug recovery pre-incubated at 37 degC for 5 mins before NADPH addition and measured after 30 mins by LC/MS/MS method. The class given is ADME, microsome. The settings on record: read-out: Drug recovery.
Data set [9] can be described thus: Drug metabolism in human liver microsomes assessed as drug recovery pre-incubated at 37 degC for 5 mins before NADPH addition and measured after 30 mins by LC/MS/MS method. Particulars: read-out: Drug recovery. The class given is ADME, microsome.
The nature of data set [10]: Drug metabolism in mouse liver microsomes assessed as drug recovery pre-incubated at 37 degC for 5 mins measured after 30 mins in absence of NADPH by LC/MS/MS method. Particulars: read-out: Drug recovery. The class given is ADME, microsome.
The nature of data set [11]: Drug metabolism in rat liver microsomes assessed as drug recovery pre-incubated at 37 degC for 5 mins measured after 30 mins in absence of NADPH by LC/MS/MS method. In kind it is ADME, microsome. Particulars: read-out: Drug recovery.
Data set [12] can be described thus: Drug metabolism in human liver microsomes assessed as drug recovery pre-incubated at 37 degC for 5 mins measured after 30 mins in absence of NADPH by LC/MS/MS method. Particulars: read-out: Drug recovery. The class given is ADME, microsome.
The nature of data set [13]: AUC (0 to t) in Wistar rat at 1 mg/kg, iv after 0.25 to 24 hrs by LC/MS/MS method. In kind it is ADME, organism-based. More on the design: dose 1 mg/kg, time 0.25-24 hr, route intravenous. The settings on record: in vivo. The method in brief: (§1)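 Male Wistar rats were given a single intravenous dose. The vehicle was NMP 10%, PEG-300 15%, and 0.1M ammonium acetate buffer q.s. (pH 3). Plasma concentration–time profiles were used to derive AUC0-t, Vss, clearance (mL/min/kg) and t1/2.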

A short description of data set [14]: Volume of distribution at steady state in Wistar rat at 1 mg/kg, iv after 0.25 to 24 hrs by LC/MS/MS method. The class given is ADME, organism-based. The settings on record: in vivo, read-out: Vdss. An outline of the steps:
as §1

Data set [15] in a line: Clearance in Wistar rat at 1 mg/kg, iv after 0.25 to 24 hrs by LC/MS/MS method. The class given is ADME, organism-based. Particulars: in vivo. An outline of the steps:
as §1

The nature of data set [16]: Half life in Wistar rat at 1 mg/kg, iv after 0.25 to 24 hrs by LC/MS/MS method. In kind it is ADME, organism-based. The settings on record: in vivo. An outline of the steps: as §1
Data set [17] is described as follows: AUC (0 to t) in Wistar rat at 3 mg/kg, iv after 0.25 to 24 hrs by LC/MS/MS method. In kind it is ADME, organism-based. More on the design: time upper 24 hr, dose 3 mg/kg, time lower 0.25 hr, route intravenous. Particulars: in vivo. The method in brief: as §1
A short description of data set [18]: Volume of distribution at steady state in Wistar rat at 3 mg/kg, iv after 0.25 to 24 hrs by LC/MS/MS method. In kind it is ADME, organism-based. The settings on record: in vivo, read-out: Vdss. The method in brief: as §1
The nature of data set [19]: Clearance in Wistar rat at 3 mg/kg, iv after 0.25 to 24 hrs by LC/MS/MS method. The class given is ADME, organism-based. Particulars: in vivo. The method in brief:
as §1

Data set [20] can be described thus: Half life in Wistar rat at 3 mg/kg, iv after 0.25 to 24 hrs by LC/MS/MS method. The class given is ADME, organism-based. Particulars: in vivo. An outline of the steps:
as §1

For data set [21], the system named is Rattus norvegicus. Briefly: Plasma concentration in Wistar rat at 1 mg/kg, iv after 1 hr by LC/MS/MS method. In kind it is ADME, organism-based. Particulars: in vivo, BLD = below limit of detection. An outline of the steps:
as §1

Data set [22] relates to Rattus norvegicus. As to the kind of experiment: Clearance in Wistar rat at 1 mg/kg, iv after 1 hr by LC/MS/MS method. In kind it is ADME, organism-based. Particulars: in vivo, BLD = below limit of detection. An outline of the steps: as §1

For `C[C@H](O)[C@@H](CCc1cccc(C(F)(F)F)c1)n1cnc(C(N)=O)c1`, the pKi at Adenosine deaminase was 8.23. The Drug metabolism in data set [1] worked out at 0.04 nmol/min/mg; in data set [3] it was 0.04 nmol/min/mg; in data set [4] it was 0.06 nmol/min/mg. The half-life in data set [2] is over 30 min; in [5] it was over 30 min; in data set [6], over 30 min; in data set [16], 56.4 min. For the same compound, the remaining at 0.5 h was 89% in data set [7]; 87% in data set [8]; 79% in data set [9]; 93% in data set [10]; 92% in data set [11]; 94% in data set [12]. In addition, in data set [13], the AUC(0-t) came to 1.42 µM·h. The Vd in [14] was determined as 2 L/kg. In addition, the clearance in [15] was 33.3 mL/min/kg.
As for `C[C@H](O)[C@@H](CCC1CCCCC1)n1cnc2c(N)ncnc21`, the pKi on Adenosine deaminase was 8.72. Also, the Drug metabolism in data set [1] is listed as 0.07 nmol/min/mg; in [3] it was 0.44 nmol/min/mg; in data set [4] it was 0.11 nmol/min/mg. Moreover, the half-life in data set [2] was over 30 min; in [5], 13 min; in data set [6], over 30 min. Moreover, the remaining at 0.5 h turned out to be 77% in data set [7]; 19% in [8]; 65% in data set [9]; 92% in [10]; 94% in data set [11]; 83% in data set [12].
As to `C[C@H](O)[C@@H](CCc1cccc(C(F)(F)F)c1)n1cnc2c(N)ncnc21`, at Adenosine deaminase, the pKi is 8.96. Moreover, the Drug metabolism in [1] came to 0.08 nmol/min/mg; in data set [3], 0.04 nmol/min/mg; in data set [4], 0.06 nmol/min/mg. For the same compound, the half-life in data set [2] was over 30 min; in data set [5], over 30 min; in data set [6], over 30 min; in data set [20], under 30 min. Also, the remaining at 0.5 h in data set [7] was found to be 74%; in [8] it was 86%; in data set [9], 80%; in data set [10], 89%; in data set [11] it was 91%; in [12] it was 95%. Also, the exposure AUC(0-t) in [17] came out at 1.61 µM·h. For the same compound, in data set [18], the Vd was determined as 1.88 L/kg. Further, the clearance in [19] is 85 mL/min/kg.
For `CCc1ccc(CC[C@H]([C@H](C)O)n2cnc3c(N)ncnc32)s1`, the pKi on Adenosine deaminase was 8.68. Besides, the Drug metabolism in data set [1] is 0.11 nmol/min/mg; in data set [3], 0.15 nmol/min/mg; in [4], 0.07 nmol/min/mg. Also, the half-life in data set [2], in data set [5] and in data set [6] was over 30 min throughout. Moreover, the remaining at 0.5 h in data set [7] turned out to be 64%; in data set [8] it was 58%; in [9] it was 76%; in [10], 90%; in data set [11], 95%; in data set [12], 95%.
`COC(=O)c1cccc(CC[C@H]([C@H](C)O)n2cnc3c(N)ncnc32)c1`: the pKi at Adenosine deaminase was 8.66. For the same compound, the Drug metabolism in data set [1] is given as 0.04 nmol/min/mg; in data set [3], under 0.04 nmol/min/mg; in [4], 0.1 nmol/min/mg. Also, the half-life in data set [2], in [5] and in data set [6] was over 30 min each time. Further, the remaining at 0.5 h in [7] came to 88%; in [8], 96%; in data set [9], 68%; in data set [10] it was 100%; in data set [11], 99%; in [12], 65%.
In the case of `C[C@H](O)[C@@H](CCc1ccc(C(F)(F)F)cc1)n1cnc2c(N)ncnc21`, the pKi at Adenosine deaminase is 8.28. The Drug metabolism was 0.04 nmol/min/mg in data set [1], under 0.04 nmol/min/mg in data set [3] and under 0.04 nmol/min/mg in [4]. In addition, the half-life in data set [2] was over 30 min; in data set [5] it was over 30 min; in data set [6], over 30 min; in [20] it was 133 min. The remaining at 0.5 h is 85% in data set [7]; 93% in data set [8]; 99% in data set [9]; 94% in [10]; 93% in data set [11]; 95% in data set [12]. The AUC(0-t) in data set [17] is 2.21 µM·h. Further, in [18], the Vd turned out to be 7.01 L/kg. This compound had a clearance in data set [19] of 59 mL/min/kg.
Turning to `CCCCCC[C@H]([C@H](C)O)n1cnc2c(N)ncnc21` [(+)-EHNA], the pKi at Adenosine deaminase is 8.66. Moreover, the AUC(0-t) in data set [13] worked out at 0.35 µM·h. In addition, the Cp entry in the data set with Rattus norvegicus [21] is given as “Bld”. For the same compound, the CL result in the data set with Rattus norvegicus [22] is reported as “Bld”.

A word on the pKi: it is the negative decadic logarithm of the Ki, by convention in mol/L. Usually half-life stands for how long it takes for the measured level to halve. The low end stands for rapid decline, the high end for slow decline. Usually AUC(0-t) stands for the area under the concentration-time curve up to a stated or last time point. Low readings indicate low exposure, high ones high exposure. By clearance is commonly meant a measure of how efficiently the substance is removed, as volume per time.
